# System: Mus musculus
# Assay: Area under curve(AUC) was measured in mice after oral administration (50 mg/kg)
# Assay type: ADME, organism-based
# Conditions: in vivo
# Procedure, shortened: (§1)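 Male Swiss-Webster mice (20 ± 2 g) were given a single 50 mg/kg oral dose by gavage. Blood concentrations and urine levels were measured by microbiological assay, and urinary recovery was taken over 0–6 h.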
row,SMILES,AUC
1,C=CC1=C(C(=O)O)N2C(=O)[C@@H](NC(=O)[C@H](N)c3ccc(O)cc3)[C@H]2CO1,30 µg/mL

# System: Mus musculus
# Assay: Area under curve(AUC) was measured in mice after oral administration.
# Assay type: ADME, organism-based
# Parameters: concentration or dose not given beside the values; unit not given here
# Conditions: in vivo
# Procedure, shortened: as §1
row,AUC,SMILES
1,21,C=CC1=C(C(=O)O)N2C(=O)[C@@H](NC(=O)[C@H](N)c3ccc(O)cc3)[C@H]2SC1
2,41,C=CCC1=C(C(=O)O)N2C(=O)[C@@H](NC(=O)[C@H](N)c3ccc(O)cc3)[C@H]2SC1

row,SMILES,AUC
1,C=CCC1=C(C(=O)O)N2C(=O)[C@@H](NC(=O)[C@H](N)c3ccc(O)cc3)[C@H]2CO1,32

# System: not listed separately
# Assay: Cmax was measured in mice after an oral dose of 50 mg/kg.
# Assay type: ADME, organism-based
# Parameters: dose 50 mg/kg, route oral
# Conditions: mouse, in vivo
# Procedure, shortened: as §1
row,SMILES,Cmax
1,C=CC1=C(C(=O)O)N2C(=O)[C@@H](NC(=O)[C@H](N)c3ccc(O)cc3)[C@H]2SC1,22000 ng/mL
2,C=CCC1=C(C(=O)O)N2C(=O)[C@@H](NC(=O)[C@H](N)c3ccc(O)cc3)[C@H]2SC1,45000 ng/mL
3,C=CC1=C(C(=O)O)N2C(=O)[C@@H](NC(=O)[C@H](N)c3ccc(O)cc3)[C@H]2CO1,26000 ng/mL
4,C=CCC1=C(C(=O)O)N2C(=O)[C@@H](NC(=O)[C@H](N)c3ccc(O)cc3)[C@H]2CO1,31000 ng/mL

# Species on record: Mus musculus
# Assay: Percentage of dose recovered after 0-6 hr in the urine of mice was measured.
# Assay type: ADME, organism-based
# Conditions: in vivo
# Procedure, shortened: as §1
row,SMILES,"Urinary recovery (% of dose, 0-6 h)"
1,C=CCC1=C(C(=O)O)N2C(=O)[C@@H](NC(=O)[C@H](N)c3ccc(O)cc3)[C@H]2SC1,79%
2,C=CC1=C(C(=O)O)N2C(=O)[C@@H](NC(=O)[C@H](N)c3ccc(O)cc3)[C@H]2CO1,73%
3,C=CCC1=C(C(=O)O)N2C(=O)[C@@H](NC(=O)[C@H](N)c3ccc(O)cc3)[C@H]2CO1,46%

# System: not listed separately
# Assay: Half life was measured.
# Assay type: ADME
# Conditions: not given
# Procedure, shortened: as §1
row,SMILES,half-life
1,C=CC1=C(C(=O)O)N2C(=O)[C@@H](NC(=O)[C@H](N)c3ccc(O)cc3)[C@H]2SC1,29 min
2,C=CCC1=C(C(=O)O)N2C(=O)[C@@H](NC(=O)[C@H](N)c3ccc(O)cc3)[C@H]2SC1,34 min
3,C=CC1=C(C(=O)O)N2C(=O)[C@@H](NC(=O)[C@H](N)c3ccc(O)cc3)[C@H]2CO1,39 min
4,C=CCC1=C(C(=O)O)N2C(=O)[C@@H](NC(=O)[C@H](N)c3ccc(O)cc3)[C@H]2CO1,32 min

# System: Escherichia coli
# Assay: Minimum inhibitory concentration (MIC) against Escherichia coli by 2-fold microdilution technique.
# Assay type: functional
# Conditions: Escherichia coli; read-out: MIC
# Procedure, shortened: (§2)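 For each organism, an overnight culture was grown in Mueller-Hinton broth at 37 °C. Twofold microtiter dilutions in Nutrient Broth covered 0.005–125 µg/mL. Each well received about 10^4 organisms, and plates were incubated 18 h at 37 °C. MIC was the lowest concentration giving no visible growth.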
row,SMILES,MIC
1,C=CC1=C(C(=O)O)N2C(=O)[C@@H](NC(=O)[C@H](N)c3ccc(O)cc3)[C@H]2SC1,4 µg/mL
2,C=CCC1=C(C(=O)O)N2C(=O)[C@@H](NC(=O)[C@H](N)c3ccc(O)cc3)[C@H]2SC1,4 µg/mL
3,C=CC1=C(C(=O)O)N2C(=O)[C@@H](NC(=O)[C@H](N)c3ccc(O)cc3)[C@H]2CO1,2 µg/mL
4,C=CCC1=C(C(=O)O)N2C(=O)[C@@H](NC(=O)[C@H](N)c3ccc(O)cc3)[C@H]2CO1,2 µg/mL

# System: Escherichia coli
# Assay: Minimum inhibitory concentration (MIC) […] against Escherichia coli.
# Assay type: functional
# Conditions: Escherichia coli; read-out: MIC
# Procedure, shortened: as §2
row,SMILES,MIC
1,C=CC1=C(C(=O)O)N2C(=O)[C@@H](NC(=O)[C@H](N)c3ccc(O)cc3)[C@H]2CO1,2 µg/mL
2,C=CCC1=C(C(=O)O)N2C(=O)[C@@H](NC(=O)[C@H](N)c3ccc(O)cc3)[C@H]2CO1,4 µg/mL

# System: Haemophilus influenzae
# Assay: Minimum inhibitory concentration (MIC) against Haemophilus influenzae by 2-fold microdilution technique.
# Assay type: functional
# Conditions: Haemophilus influenzae; read-out: MIC
# Procedure, shortened: as §2
row,SMILES,MIC
1,C=CCC1=C(C(=O)O)N2C(=O)[C@@H](NC(=O)[C@H](N)c3ccc(O)cc3)[C@H]2SC1,1 µg/mL
2,C=CC1=C(C(=O)O)N2C(=O)[C@@H](NC(=O)[C@H](N)c3ccc(O)cc3)[C@H]2CO1,1 µg/mL
3,C=CCC1=C(C(=O)O)N2C(=O)[C@@H](NC(=O)[C@H](N)c3ccc(O)cc3)[C@H]2CO1,2 µg/mL

# System: Klebsiella pneumoniae
# Assay: Minimum inhibitory concentration (MIC) against Klebsiella pneumoniae by 2-fold microdilution technique.
# Assay type: functional
# Conditions: Klebsiella pneumoniae; read-out: MIC
# Procedure, shortened: as §2
row,SMILES,MIC
1,C=CC1=C(C(=O)O)N2C(=O)[C@@H](NC(=O)[C@H](N)c3ccc(O)cc3)[C@H]2SC1,16 µg/mL
2,C=CCC1=C(C(=O)O)N2C(=O)[C@@H](NC(=O)[C@H](N)c3ccc(O)cc3)[C@H]2SC1,4 µg/mL
3,C=CC1=C(C(=O)O)N2C(=O)[C@@H](NC(=O)[C@H](N)c3ccc(O)cc3)[C@H]2CO1,8 µg/mL
4,C=CCC1=C(C(=O)O)N2C(=O)[C@@H](NC(=O)[C@H](N)c3ccc(O)cc3)[C@H]2CO1,16 µg/mL

# System: Escherichia coli
# Assay: Protective dose (PD50) against Escherichia coli infected mice
# Assay type: functional
# Conditions: read-out: PD50
# Procedure, shortened: (§3)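 Male Swiss-Webster mice (20 ± 2 g) were challenged intraperitoneally with enough bacteria to kill untreated controls within 72 h. Drug was given orally by gavage twice: at 0 and 2 h after E. coli challenge, or at 1 and 3.5 h after S. pneumoniae challenge. PD50 is the dose in mg/kg per dose that protects 50% of animals.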
row,SMILES,ED50
1,C=CC1=C(C(=O)O)N2C(=O)[C@@H](NC(=O)[C@H](N)c3ccc(O)cc3)[C@H]2CO1,2.1 mg/kg
2,C=CCC1=C(C(=O)O)N2C(=O)[C@@H](NC(=O)[C@H](N)c3ccc(O)cc3)[C@H]2CO1,9.2 mg/kg

# System: Streptococcus pneumoniae
# Assay: Protective dose (PD50) against Streptococcus pneumoniae infected mice
# Assay type: functional
# Conditions: Streptococcus pneumoniae; read-out: PD50
# Procedure, shortened: as §3
row,SMILES,ED50
1,C=CC1=C(C(=O)O)N2C(=O)[C@@H](NC(=O)[C@H](N)c3ccc(O)cc3)[C@H]2CO1,0.8 mg/kg
2,C=CCC1=C(C(=O)O)N2C(=O)[C@@H](NC(=O)[C@H](N)c3ccc(O)cc3)[C@H]2CO1,1 mg/kg

# System: Proteus mirabilis
# Assay: Minimum inhibitory concentration (MIC) against Proteus mirabilis by 2-fold microdilution technique.
# Assay type: functional
# Conditions: Proteus mirabilis; read-out: MIC
# Procedure, shortened: as §2
row,SMILES,MIC
1,C=CC1=C(C(=O)O)N2C(=O)[C@@H](NC(=O)[C@H](N)c3ccc(O)cc3)[C@H]2SC1,4 µg/mL
2,C=CCC1=C(C(=O)O)N2C(=O)[C@@H](NC(=O)[C@H](N)c3ccc(O)cc3)[C@H]2SC1,1 µg/mL
3,C=CC1=C(C(=O)O)N2C(=O)[C@@H](NC(=O)[C@H](N)c3ccc(O)cc3)[C@H]2CO1,0.5 µg/mL
4,C=CCC1=C(C(=O)O)N2C(=O)[C@@H](NC(=O)[C@H](N)c3ccc(O)cc3)[C@H]2CO1,1 µg/mL

# System: Streptococcus pneumoniae
# Assay: Minimum inhibitory concentration (MIC) against Streptococcus pneumoniae by 2-fold microdilution technique
# Assay type: functional
# Conditions: Streptococcus pneumoniae; read-out: MIC
# Procedure, shortened: as §2
row,SMILES,MIC
1,C=CC1=C(C(=O)O)N2C(=O)[C@@H](NC(=O)[C@H](N)c3ccc(O)cc3)[C@H]2SC1,0.03 µg/mL
2,C=CCC1=C(C(=O)O)N2C(=O)[C@@H](NC(=O)[C@H](N)c3ccc(O)cc3)[C@H]2SC1,0.03 µg/mL
3,C=CC1=C(C(=O)O)N2C(=O)[C@@H](NC(=O)[C@H](N)c3ccc(O)cc3)[C@H]2CO1,0.03 µg/mL
4,C=CCC1=C(C(=O)O)N2C(=O)[C@@H](NC(=O)[C@H](N)c3ccc(O)cc3)[C@H]2CO1,0.03 µg/mL

# System: Streptococcus pneumoniae
# Assay: Minimum inhibitory concentration (MIC) […] against Streptococcus pneumoniae.
# Assay type: functional
# Conditions: Streptococcus pneumoniae; read-out: MIC
# Procedure, shortened: as §2
row,SMILES,MIC
1,C=CC1=C(C(=O)O)N2C(=O)[C@@H](NC(=O)[C@H](N)c3ccc(O)cc3)[C@H]2CO1,0.03 µg/mL
2,C=CCC1=C(C(=O)O)N2C(=O)[C@@H](NC(=O)[C@H](N)c3ccc(O)cc3)[C@H]2CO1,0.016 µg/mL

# System: Enterococcus faecalis
# Assay: Minimum inhibitory concentration (MIC) against Streptococcus faecalis by 2-fold microdilution technique.
# Assay type: functional
# Conditions: Enterococcus faecalis; read-out: MIC
# Procedure, shortened: as §2
row,SMILES,MIC
1,C=CC1=C(C(=O)O)N2C(=O)[C@@H](NC(=O)[C@H](N)c3ccc(O)cc3)[C@H]2SC1,2 µg/mL
2,C=CCC1=C(C(=O)O)N2C(=O)[C@@H](NC(=O)[C@H](N)c3ccc(O)cc3)[C@H]2SC1,18 µg/mL
3,C=CC1=C(C(=O)O)N2C(=O)[C@@H](NC(=O)[C@H](N)c3ccc(O)cc3)[C@H]2CO1,0.5 µg/mL
4,C=CCC1=C(C(=O)O)N2C(=O)[C@@H](NC(=O)[C@H](N)c3ccc(O)cc3)[C@H]2CO1,1 µg/mL

# System: Streptococcus pyogenes
# Assay: Minimum inhibitory concentration (MIC) against Streptococcus pyogenes by 2-fold microdilution technique
# Assay type: functional
# Conditions: Streptococcus pyogenes; read-out: MIC
# Procedure, shortened: as §2
row,SMILES,MIC
1,C=CC1=C(C(=O)O)N2C(=O)[C@@H](NC(=O)[C@H](N)c3ccc(O)cc3)[C@H]2SC1,0.03 µg/mL
2,C=CCC1=C(C(=O)O)N2C(=O)[C@@H](NC(=O)[C@H](N)c3ccc(O)cc3)[C@H]2SC1,0.016 µg/mL
3,C=CC1=C(C(=O)O)N2C(=O)[C@@H](NC(=O)[C@H](N)c3ccc(O)cc3)[C@H]2CO1,0.016 µg/mL
4,C=CCC1=C(C(=O)O)N2C(=O)[C@@H](NC(=O)[C@H](N)c3ccc(O)cc3)[C@H]2CO1,0.008 µg/mL

# System: Staphylococcus aureus
# Assay: Minimum inhibitory concentration (MIC) against Staphylococcus aureus by 2-fold microdilution technique.
# Assay type: functional
# Conditions: Staphylococcus aureus; read-out: MIC
# Procedure, shortened: as §2
row,SMILES,MIC
1,C=CC1=C(C(=O)O)N2C(=O)[C@@H](NC(=O)[C@H](N)c3ccc(O)cc3)[C@H]2SC1,0.25 µg/mL
2,C=CCC1=C(C(=O)O)N2C(=O)[C@@H](NC(=O)[C@H](N)c3ccc(O)cc3)[C@H]2SC1,0.13 µg/mL
3,C=CC1=C(C(=O)O)N2C(=O)[C@@H](NC(=O)[C@H](N)c3ccc(O)cc3)[C@H]2CO1,0.13 µg/mL
4,C=CCC1=C(C(=O)O)N2C(=O)[C@@H](NC(=O)[C@H](N)c3ccc(O)cc3)[C@H]2CO1,0.13 µg/mL

# Reference: ChEMBL document CHEMBL1124257, “An examination of O-2-isocephems as orally absorbable antibiotics” (J Med Chem, 1988)
